Tested on: Fibroblast
Assay: Multiplex assay against human fibroblast
Type: toxicity, cell-based
How it was run: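 Tubulin, mitochondrial-mass and membrane-permeability phenotypes are per cents of healthy-nucleus cells. Cells were gated by CellPathfinder machine learning into Hoechst high-intensity objects or normal cells, normal cells into healthy, pyknosed or fragmented nuclei, and pyknosed cells into mitotic or apoptotic. Before that, live cells stained at seeding with Hoechst33342, BioTracker Green Microtubule Cytoskeleton Dye, MitoTracker Red and Annexin V Alexa Fluor 680 were imaged on a CQ1 microscope at 37°C and 5% CO2 after compound addition.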

[1] = 12 h, 1 µM, compound concentration 1 uM, replicate 1
[2] = 12 h, 1 µM, compound concentration 1 uM, replicate 2
[3] = 12 h, 10 µM, compound concentration 10 uM, replicate 1
[4] = 12 h, 10 µM, compound concentration 10 uM, replicate 2
[5] = 24 h, 1 µM, compound concentration 1 uM, replicate 1
[6] = 24 h, 1 µM, compound concentration 1 uM, replicate 2
[7] = 24 h, 10 µM, compound concentration 10 uM, replicate 1
[8] = 24 h, 10 µM, compound concentration 10 uM, replicate 2
[9] = 48 h, 1 µM, compound concentration 1 uM, replicate 1
[10] = 48 h, 1 µM, compound concentration 1 uM, replicate 2
[11] = 48 h, 10 µM, compound concentration 10 uM, replicate 1
[12] = 48 h, 10 µM, compound concentration 10 uM, replicate 2

Question: What does the source list for O=C(Nc1cc(-c2ccccc2)nn1-c1ccccc1F)c1ccc([N+](=O)[O-])cc1?
Answer: Population Apoptotic (%) [1]: 28%; Population Fragmented Nuclei (%) [1]: 17%; Population Healthy Nuclei (%) [1]: 71%; Population Hoechst High Intensity Objects (%) [1]: 2%; Population Membrane Permeable-Phenotype (%) [1]: 1%; Population Mitochondria Different-Phenotype (%) [1]: 1%; Population Mitotic Cells (%) [1]: 71%; Population Normal (%) [1]: 97%; Population Pyknosed Nuclei (%) [1]: 10%; Population Tubulin-Different-Phenotype (%) [1]: 22%; Total Cell Count [1]: 138; Population Apoptotic (%) [2]: 32%; Population Fragmented Nuclei (%) [2]: 19%; Population Healthy Nuclei (%) [2]: 55%; Population Hoechst High Intensity Objects (%) [2]: 8%; Population Membrane Permeable-Phenotype (%) [2]: 4%; Population Mitochondria Different-Phenotype (%) [2]: 9%; Population Mitotic Cells (%) [2]: 67%; Population Normal (%) [2]: 91%; Population Pyknosed Nuclei (%) [2]: 25%; Population Tubulin-Different-Phenotype (%) [2]: 53%; Total Cell Count [2]: 160; Population Apoptotic (%) [3]: 28%; Population Fragmented Nuclei (%) [3]: 10%; Population Healthy Nuclei (%) [3]: 66%; Population Hoechst High Intensity Objects (%) [3]: 2%; Population Membrane Permeable-Phenotype (%) [3]: 1%; Population Mitochondria Different-Phenotype (%) [3]: 4%; Population Mitotic Cells (%) [3]: 71%; Population Normal (%) [3]: 97%; Population Pyknosed Nuclei (%) [3]: 22%; Population Tubulin-Different-Phenotype (%) [3]: 48%; Total Cell Count [3]: 170; Population Apoptotic (%) [4]: 45%; Population Fragmented Nuclei (%) [4]: 25%; Population Healthy Nuclei (%) [4]: 47%; Population Hoechst High Intensity Objects (%) [4]: 6%; Population Membrane Permeable-Phenotype (%) [4]: 6%; Population Mitochondria Different-Phenotype (%) [4]: 3%; Population Mitotic Cells (%) [4]: 54%; Population Normal (%) [4]: 93%; Population Pyknosed Nuclei (%) [4]: 26%; Population Tubulin-Different-Phenotype (%) [4]: 77%; Total Cell Count [4]: 149; Population Apoptotic (%) [5]: 53%; Population Fragmented Nuclei (%) [5]: 16%; Population Healthy Nuclei (%) [5]: 74%; Population Hoechst High Intensity Objects (%) [5]: 2%; Population Membrane Permeable-Phenotype (%) [5]: 0%; Population Mitochondria Different-Phenotype (%) [5]: 0%; Population Mitotic Cells (%) [5]: 46%; Population Normal (%) [5]: 97%; Population Pyknosed Nuclei (%) [5]: 9%; Population Tubulin-Different-Phenotype (%) [5]: 18%; Total Cell Count [5]: 135; Population Apoptotic (%) [6]: 50%; Population Fragmented Nuclei (%) [6]: 25%; Population Healthy Nuclei (%) [6]: 53%; Population Hoechst High Intensity Objects (%) [6]: 7%; Population Membrane Permeable-Phenotype (%) [6]: 6%; Population Mitochondria Different-Phenotype (%) [6]: 2%; Population Mitotic Cells (%) [6]: 50%; Population Normal (%) [6]: 92%; Population Pyknosed Nuclei (%) [6]: 20%; Population Tubulin-Different-Phenotype (%) [6]: 52%; Total Cell Count [6]: 156; Population Apoptotic (%) [7]: 26%; Population Fragmented Nuclei (%) [7]: 7%; Population Healthy Nuclei (%) [7]: 76%; Population Hoechst High Intensity Objects (%) [7]: 4%; Population Membrane Permeable-Phenotype (%) [7]: 1%; Population Mitochondria Different-Phenotype (%) [7]: 7%; Population Mitotic Cells (%) [7]: 73%; Population Normal (%) [7]: 95%; Population Pyknosed Nuclei (%) [7]: 16%; Population Tubulin-Different-Phenotype (%) [7]: 49%; Total Cell Count [7]: 163; Population Apoptotic (%) [8]: 28%; Population Fragmented Nuclei (%) [8]: 28%; Population Healthy Nuclei (%) [8]: 53%; Population Hoechst High Intensity Objects (%) [8]: 6%; Population Membrane Permeable-Phenotype (%) [8]: 9%; Population Mitochondria Different-Phenotype (%) [8]: 1%; Population Mitotic Cells (%) [8]: 72%; Population Normal (%) [8]: 93%; Population Pyknosed Nuclei (%) [8]: 18%; Population Tubulin-Different-Phenotype (%) [8]: 69%; Total Cell Count [8]: 147; Population Apoptotic (%) [9]: 54%; Population Fragmented Nuclei (%) [9]: 23%; Population Healthy Nuclei (%) [9]: 67%; Population Hoechst High Intensity Objects (%) [9]: 7%; Population Membrane Permeable-Phenotype (%) [9]: 1%; Population Mitochondria Different-Phenotype (%) [9]: 0%; Population Mitotic Cells (%) [9]: 45%; Population Normal (%) [9]: 92%; Population Pyknosed Nuclei (%) [9]: 8%; Population Tubulin-Different-Phenotype (%) [9]: 18%; Total Cell Count [9]: 145; Population Apoptotic (%) [10]: 55%; Population Fragmented Nuclei (%) [10]: 30%; Population Healthy Nuclei (%) [10]: 53%; Population Membrane Permeable-Phenotype (%) [10]: 5%; Population Mitochondria Different-Phenotype (%) [10]: 4%; Population Mitotic Cells (%) [10]: 44%; Population Pyknosed Nuclei (%) [10]: 15%; Population Tubulin-Different-Phenotype (%) [10]: 54%; Total Cell Count [10]: 183; Population Apoptotic (%) [11]: 66%; Population Fragmented Nuclei (%) [11]: 16%; Population Healthy Nuclei (%) [11]: 70%; Population Hoechst High Intensity Objects (%) [11]: 7%; Population Membrane Permeable-Phenotype (%) [11]: 3%; Population Mitochondria Different-Phenotype (%) [11]: 3%; Population Mitotic Cells (%) [11]: 33%; Population Normal (%) [11]: 92%; Population Pyknosed Nuclei (%) [11]: 12%; Population Tubulin-Different-Phenotype (%) [11]: 55%; Total Cell Count [11]: 160; Population Apoptotic (%) [12]: 52%; Population Fragmented Nuclei (%) [12]: 31%; Population Healthy Nuclei (%) [12]: 54%; Population Hoechst High Intensity Objects (%) [12]: 5%; Population Membrane Permeable-Phenotype (%) [12]: 6%; Population Mitotic Cells (%) [12]: 47%; Population Normal (%) [12]: 94%; Population Pyknosed Nuclei (%) [12]: 14%; Population Tubulin-Different-Phenotype (%) [12]: 66%; Total Cell Count [12]: 153
